From ChEMBL document CHEMBL1146194, “The Anti-Trypanosoma cruzi activity of posaconazole in a murine model of acute Chagas' disease is less dependent on gamma interferon than that of benznidazole” (2007)

Legend:
Type in all cases: functional
Trypanosoma cruzi [1] = experiment: Antimicrobial activity against Trypanosoma cruzi Y infected IFN-gamma knock out C57BL/6 mouse Chagas disease model assessed as percent of cured mouse at 100 mg/kg, po after 20 days
How it was run: (§1)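 Male mice, 8–10 weeks, infected i.p. with 5,000 blood trypomastigotes (Y strain, passaged in Swiss-Webster mice). From 4 dpi, dosed orally once daily for 20 consecutive days in water with arabic gum. Fresh tail blood examined to 60 dpi. Aparasitemic mice were then bled (0.5 ml), and blood was cultured in LIT medium at 28°C for 30–60 days. Cure means negative by both methods.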

Mus musculus [2] = experiment: Effect on survival in Trypanosoma cruzi Y infected C57BL/6 mouse Chagas disease model assessed as mean survival time at 100 mg/kg, po after 20 days
How it was run: (§2)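 Male C57BL/6 mice aged 8–10 weeks (wild-type or cytokine KO) were infected i.p. with 5,000 Y-strain blood trypomastigotes. Treatment was oral, 100 mg/kg once daily in water with arabic gum, from 4 dpi for 20 consecutive days. Deaths were recorded up to 60 dpi, and mortality was given as deaths/total. Mean survival time assigned survivors a death time of exactly 60 days. Log rank and Peto-Peto-Wilcoxon tests were used.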

Mus musculus [3] = experiment: Effect on survival in Trypanosoma cruzi Y infected IL12 knock out C57BL/6 mouse Chagas disease model assessed as mean survival time at 100 mg/kg, po after 20 days; how it was run: as §2
Trypanosoma cruzi [4] = experiment: Antimicrobial activity against Trypanosoma cruzi Y infected wild type C57BL/6 mouse Chagas disease model assessed as percent of cured mouse at 100 mg/kg, po after 20 days; how it was run: as §1
Trypanosoma cruzi [5] = experiment: Antimicrobial activity against Trypanosoma cruzi Y infected IL12 knock out C57BL/6 mouse Chagas disease model assessed as percent of cured mouse at 100 mg/kg, po after 20 days; how it was run: as §1
Mus musculus [6] = experiment: Mortality rate in Trypanosoma cruzi Y infected wild type C57BL/6 mouse Chagas disease model at 100 mg/kg, po after 20 days; how it was run: as §2
Mus musculus [7] = experiment: Effect on survival in Trypanosoma cruzi Y infected IFN-gamma knock out C57BL/6 mouse Chagas disease model assessed as mean survival time at 100 mg/kg, po after 20 days; how it was run: as §2
Mus musculus [8] = experiment: Mortality rate in Trypanosoma cruzi Y infected IL12 knock out C57BL/6 mouse Chagas disease model at 100 mg/kg, po after 20 days; how it was run: as §2
Mus musculus [9] = experiment: Mortality rate in Trypanosoma cruzi Y infected IFN-gamma knock out C57BL/6 mouse Chagas disease model at 100 mg/kg, po after 20 days; how it was run: as §2
Mus musculus [10] = experiment: Effect on survival in Trypanosoma cruzi Y infected IFN-gamma knock out C57BL/6 mouse Chagas disease model assessed as mean survival time at 20 mg/kg, po twice daily after 20 days
How it was run: (§3)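 Male C57BL/6 mice aged 8–10 weeks (wild-type or cytokine KO) were infected i.p. with 5,000 Y-strain blood trypomastigotes. From 4 dpi they received 20 mg/kg/day orally, split into two daily doses, for 20 days, in 2% methylcellulose with 0.5% Tween 80. Deaths were tracked to 60 dpi, and mortality was given as deaths/total. Mean survival time counted survivors as dying at 60 days. Log rank and Peto-Peto-Wilcoxon tests were used.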

Mus musculus [11] = experiment: Mortality rate in Trypanosoma cruzi Y infected IL12 knock out C57BL/6 mouse Chagas disease model at 20 mg/kg, po twice daily after 20 days; how it was run: as §3
Trypanosoma cruzi [12] = experiment: Antimicrobial activity against Trypanosoma cruzi Y infected IFN-gamma knock out C57BL/6 mouse Chagas disease model assessed as percent of cured mouse at 20 mg/kg, po twice daily after 20 days
How it was run: (§4)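 Male C57BL/6 mice aged 8–10 weeks (wild-type, IL-12p40 KO or IFN-γ KO) were infected i.p. with 5,000 blood trypomastigotes of the Y strain. From 4 dpi they were dosed orally at 20 mg/kg/day, split into two daily doses, for 20 consecutive days, in 2% methylcellulose with 0.5% Tween 80. Mice negative on fresh blood at 60 dpi had 0.5 ml orbital blood cultured in LIT medium at 28°C for 30–60 days. Cure meant negative on both tests.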

Mus musculus [13] = experiment: Effect on survival in Trypanosoma cruzi Y infected IL12 knock out C57BL/6 mouse Chagas disease model assessed as mean survival time at 20 mg/kg, po twice daily after 20 days; how it was run: as §3
Mus musculus [14] = experiment: Mortality rate in Trypanosoma cruzi Y infected IFN-gamma knock out C57BL/6 mouse Chagas disease model at 20 mg/kg, po twice daily after 20 days; how it was run: as §3
Trypanosoma cruzi [15] = experiment: Antimicrobial activity against Trypanosoma cruzi Y infected IL12 knock out C57BL/6 mouse Chagas disease model assessed as percent of cured mouse at 20 mg/kg, po twice daily after 20 days; how it was run: as §4
Mus musculus [16] = experiment: Effect on survival in Trypanosoma cruzi Y infected C57BL/6 mouse Chagas disease model assessed as mean survival time at 20 mg/kg, po twice daily after 20 days; how it was run: as §3
Trypanosoma cruzi [17] = experiment: Antimicrobial activity against Trypanosoma cruzi Y infected wild type C57BL/6 mouse Chagas disease model assessed as percent of cured mouse at 20 mg/kg, po twice daily after 20 days; how it was run: as §4
Mus musculus [18] = experiment: Mortality rate in Trypanosoma cruzi Y infected wild type C57BL/6 mouse Chagas disease model at 20 mg/kg, po twice daily after 20 days; how it was run: as §3

Compound | Activity (Trypanosoma cruzi [1]) [%] | MST (Mus musculus [2]) [days] | MST (Mus musculus [3]) [days] | Activity (Trypanosoma cruzi [4]) [%] | Activity (Trypanosoma cruzi [5]) [%] | Activity (Mus musculus [6]) [%] | MST (Mus musculus [7]) [days] | Activity (Mus musculus [8]) [%] | Activity (Mus musculus [9]) [%] | MST (Mus musculus [10]) [days] | Activity (Mus musculus [11]) [%] | Activity (Trypanosoma cruzi [12]) [%] | MST (Mus musculus [13]) [days] | Activity (Mus musculus [14]) [%] | Activity (Trypanosoma cruzi [15]) [%] | MST (Mus musculus [16]) [days] | Activity (Trypanosoma cruzi [17]) [%] | Activity (Mus musculus [18]) [%]
O=C(Cn1ccnc1[N+](=O)[O-])NCc1ccccc1 [BENZNIDAZOLE] | 0 | >60 | 59.6 | 86 | 39 | 0 | 42.1 | 17 | 100 |  |  |  |  |  |  |  |  | 
CC[C@@H]([C@H](C)O)n1ncn(-c2ccc(N3CCN(c4ccc(OC[C@@H]5CO[C@@](Cn6cncn6)(c6ccc(F)cc6F)C5)cc4)CC3)cc2)c1=O [POSACONAZOLE] |  |  |  |  |  |  |  |  |  | 52.1 | 23 | 15 | 59.2 | 30 | 35 | >60 | 89 | 0
